Laboratory results published in ChEMBL document CHEMBL4118197, “The discovery and preclinical evaluation of BMS-707035, a potent HIV-1 integrase strand transfer inhibitor” (Bioorg Med Chem Lett, 2018).

Key:
[1] = Clearance in Sprague-Dawley rat at 1 mg/kg, iv after 4 hrs; assay type: ADME, organism-based; settings: in vivo
Summary of the method: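 Male Sprague-Dawley rats given 1 mpk IV in PEG400/ethanol (90:10); blood sampled at 5 and 30 min and 1, 2 and 4 h post-dose; clearance from plasma profile.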

[2] = Aqueous solubility of the compound; assay type: physicochemical
Summary of the method: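 Aqueous solubility measured at pH 2.3, 6.1, 7.3 and 8.5, in µg/mL.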

[3] = target: Human immunodeficiency virus type 1 integrase (Human immunodeficiency virus 1, UniProt Q7ZJM1); test: Inhibition of HIV1 integrase strand transfer activity
Chain of Human immunodeficiency virus type 1 integrase (Q7ZJM1 whole entry): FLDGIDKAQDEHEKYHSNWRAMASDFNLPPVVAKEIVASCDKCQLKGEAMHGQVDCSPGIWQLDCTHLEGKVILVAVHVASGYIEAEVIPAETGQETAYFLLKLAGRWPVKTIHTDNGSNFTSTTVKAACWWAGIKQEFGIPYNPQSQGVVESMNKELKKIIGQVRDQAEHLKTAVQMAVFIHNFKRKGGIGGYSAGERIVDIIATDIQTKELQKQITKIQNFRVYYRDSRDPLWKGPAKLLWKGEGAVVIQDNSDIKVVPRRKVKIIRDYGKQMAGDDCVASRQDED

clearance [1]: 46 mL/min/kg | solubility [2]: ≤ 5 µg/mL | IC50 [3]: 4 nM
Structure (SMILES): CS(=O)(=O)c1cc(F)ccc1CNC(=O)c1nc2n(c(=O)c1O)CCCC21CCCC1
